Measurements published in ChEMBL document CHEMBL1129661, “The chemistry of Pseudomonic acid. 15. Synthesis and antibacterial activity of a series of 5-alkyl, 5-alkenyl, and 5-heterosubstituted oxazoles” (1996).
Values after ≈ are worked out from the molar mass of the structure shown.

Experiments:
Staphylococcus aureus [1] = experiment: Minimal inhibitory concentration against Staphylococcus aureus Oxford NCTC 6571; assay type: functional
Outline: (§1)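 Agar dilution method. Each plate was spot-inoculated with 1 µL spots, about 10^6 CFU per spot. Plates were incubated 18-24 h at 37 °C.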

Haemophilus influenzae [2] = experiment: Minimal inhibitory concentration against Haemophilus influenzae Q1; assay type: functional; outline: as §1
Moraxella catarrhalis [3] = experiment: Minimal inhibitory concentration of compound against Moraxella catarrhalis 1502; assay type: functional; outline: as §1
Streptococcus pyogenes = experiment: Minimal inhibitory concentration against Streptococcus pyogenes CN10; assay type: functional; outline: as §1
Streptococcus pneumoniae [4] = experiment: Minimal inhibitory concentration against Streptococcus pneumoniae PU7; assay type: functional; outline: as §1
Haemophilus influenzae [5] = experiment: Minimal inhibitory concentration against Haemophilus influenzae H128; assay type: functional; outline: as §1
Streptococcus pneumoniae [6] = experiment: Minimal inhibitory concentration of compound against Streptococcus pneumoniae 1629; assay type: functional; outline: as §1
Staphylococcus aureus [7] = experiment: Minimal inhibitory concentration of compound against Staphylococcus aureus Russell; assay type: functional; outline: as §1
Moraxella catarrhalis [8] = experiment: Minimal inhibitory concentration of compound against Moraxella catarrhalis 1502; No bacterial growth; assay type: functional, organism-based; outline: as §1
Moraxella catarrhalis [9] = experiment: Minimal inhibitory concentration of compound against Moraxella catarrhalis H; assay type: functional; outline: as §1

MIC (Staphylococcus aureus [1]) [µg/mL]	MIC (Haemophilus influenzae [2]) [µg/mL]	MIC (Moraxella catarrhalis [3]) [µg/mL]	MIC (Streptococcus pyogenes) [µg/mL]	MIC (Streptococcus pneumoniae [4]) [µg/mL]	MIC (Haemophilus influenzae [5]) [µg/mL]	MIC (Streptococcus pneumoniae [6]) [µg/mL]	MIC (Staphylococcus aureus [7]) [µg/mL]	MIC (Moraxella catarrhalis [8])	MIC (Moraxella catarrhalis [9]) [µg/mL]	SMILES
1 (≈ 2.36 µM)	1 (≈ 2.36 µM)	4 (≈ 9.44 µM)	0.5 (≈ 1.18 µM)	4 (≈ 9.44 µM)	–	–	–	–	–	CCCCc1cnc(/C=C(\C)C[C@@H]2OC[C@H](C[C@@H]3O[C@H]3[C@@H](C)[C@H](C)O)[C@@H](O)[C@H]2O)o1
1 (≈ 2.06 µM)	1 (≈ 2.06 µM)	0.5 (≈ 1.03 µM)	1 (≈ 2.06 µM)	4 (≈ 8.24 µM)	–	–	–	–	–	C/C(=C\c1ncc(C2SCCCS2)o1)C[C@@H]1OC[C@H](C[C@@H]2O[C@H]2[C@@H](C)[C@H](C)O)[C@@H](O)[C@H]1O
> 128	32 (≈ 70.3 µM)	32 (≈ 70.3 µM)	> 128	> 128	–	–	–	–	–	CCOC(=O)Oc1cnc(/C=C(\C)C[C@@H]2OC[C@H](C[C@@H]3O[C@H]3[C@@H](C)[C@H](C)O)[C@@H](O)[C@H]2O)o1
2 (≈ 5.06 µM)	2 (≈ 5.06 µM)	16 (≈ 40.5 µM)	–	16 (≈ 40.5 µM)	–	–	–	–	–	CCc1cnc(/C=C(\C)C[C@@H]2OC[C@H](C[C@@H]3O[C@H]3[C@@H](C)[C@H](C)O)[C@@H](O)[C@H]2O)o1
8 (≈ 17.8 µM)	0.5 (≈ 1.11 µM)	–	4 (≈ 8.88 µM)	8 (≈ 17.8 µM)	–	–	–	–	8 (≈ 17.8 µM)	C/C(=C\c1ncc(N2CCCCC2)o1)C[C@@H]1OC[C@H](C[C@@H]2O[C@H]2[C@@H](C)[C@H](C)O)[C@@H](O)[C@H]1O

More lines, now with the values behind:

SMILES	MIC (Staphylococcus aureus [1]) [µg/mL]	MIC (Haemophilus influenzae [2]) [µg/mL]	MIC (Moraxella catarrhalis [3]) [µg/mL]	MIC (Streptococcus pyogenes) [µg/mL]	MIC (Streptococcus pneumoniae [4]) [µg/mL]	MIC (Haemophilus influenzae [5]) [µg/mL]	MIC (Streptococcus pneumoniae [6]) [µg/mL]	MIC (Staphylococcus aureus [7]) [µg/mL]	MIC (Moraxella catarrhalis [8])	MIC (Moraxella catarrhalis [9]) [µg/mL]
C/C(=C\C(=O)OCCCCCCCCC(=O)O)C[C@@H]1OC[C@H](C[C@@H]2O[C@H]2[C@@H](C)[C@H](C)O)[C@@H](O)[C@H]1O [MUPIROCIN]	0.25 (≈ 0.499 µM)	0.03 (≈ 0.0599 µM)	0.25 (≈ 0.499 µM)	0.13 (≈ 0.26 µM)	0.25 (≈ 0.499 µM)	–	–	–	–	–
C/C(=C\c1ncc(N(C)c2ccccc2)o1)C[C@@H]1OC[C@H](C[C@@H]2O[C@H]2[C@@H](C)[C@H](C)O)[C@@H](O)[C@H]1O	16 (≈ 33.9 µM)	–	32 (≈ 67.7 µM)	16 (≈ 33.9 µM)	32 (≈ 67.7 µM)	16 (≈ 33.9 µM)	–	–	–	–
C/C(=C\c1ncc(CCCCCCCCC(=O)[O-])o1)C[C@@H]1OC[C@H](C[C@@H]2O[C@H]2[C@@H](C)[C@H](C)O)[C@@H](O)[C@H]1O.[Na+]	4	4	8	1	4	–	–	–	–	–
C/C(=C\c1ncco1)C[C@@H]1OC[C@H](C[C@@H]2O[C@H]2[C@@H](C)[C@H](C)O)[C@@H](O)[C@H]1O	16 (≈ 43.5 µM)	2 (≈ 5.44 µM)	4 (≈ 10.9 µM)	32 (≈ 87.1 µM)	–	–	128 (≈ 348 µM)	–	–	–
C/C(=C\c1ncc(C=O)o1)C[C@@H]1OC[C@H](C[C@@H]2O[C@H]2[C@@H](C)[C@H](C)O)[C@@H](O)[C@H]1O	2 (≈ 5.06 µM)	4 (≈ 10.1 µM)	8 (≈ 20.2 µM)	16 (≈ 40.5 µM)	64 (≈ 162 µM)	–	–	–	–	–
CCOc1cnc(/C=C(\C)C[C@@H]2OC[C@H](C[C@@H]3O[C@H]3[C@@H](C)[C@H](C)O)[C@@H](O)[C@H]2O)o1	2 (≈ 4.86 µM)	0.5 (≈ 1.22 µM)	4 (≈ 9.72 µM)	2 (≈ 4.86 µM)	2 (≈ 4.86 µM)	–	–	–	–	–
C/C(=C\c1ncc(Sc2ccccc2)o1)C[C@@H]1OC[C@H](C[C@@H]2O[C@H]2[C@@H](C)[C@H](C)O)[C@@H](O)[C@H]1O	–	8 (≈ 16.8 µM)	8 (≈ 16.8 µM)	4 (≈ 8.41 µM)	32 (≈ 67.3 µM)	–	–	16 (≈ 33.6 µM)	–	–
COC(=O)c1nc(/C=C(\C)C[C@@H]2OC[C@H](C[C@@H]3O[C@H]3[C@@H](C)[C@H](C)O)[C@@H](O)[C@H]2O)oc1N1CCCCC1	16 (≈ 31.5 µM)	2 (≈ 3.93 µM)	–	128 (≈ 252 µM)	32 (≈ 62.9 µM)	–	–	–	No growth	–
C/C(=C\c1ncc([S+]([O-])c2ccccc2)o1)C[C@@H]1OC[C@H](C[C@@H]2O[C@H]2[C@@H](C)[C@H](C)O)[C@@H](O)[C@H]1O (some centres undefined)	16 (≈ 32.5 µM)	2 (≈ 4.07 µM)	16 (≈ 32.5 µM)	4 (≈ 8.14 µM)	16 (≈ 32.5 µM)	–	–	–	–	–
